Results reported in ChEMBL document CHEMBL4699501, “Dihydrodibenzothiepine: Promising hydrophobic pharmacophore in the influenza cap-dependent endonuclease inhibitor” (Bioorg Med Chem Lett, 2020).
Calls of active or inactive are those of the source. No cut-off for these calls is given here.

Assays:
[1] = Clearance in iv dosed rat by LC/MS/MS analysis; format: ADME, organism-based; conditions: in vivo
Procedure, shortened: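 Rats received a single intravenous dose, and plasma levels were quantified by LC/MS/MS to derive clearance. Values are the mean of duplicate experiments.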

[2] = Inhibition of Influenza virus Cap-dependent endonuclease; parameters: species or system Influenza A virus
Influenza A virus [3] = assay: Antiviral activity against Influenza A virus (A/WSN/1933(H1N1)) infected in […] MDBK cells assessed as cell protection incubated for 72 hrs; format: functional, organism-based
Procedure, shortened: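 Madin-Darby bovine kidney cells were infected with A/WSN/33 at 50 TCID50/well and incubated with compound at 37 °C in a CO2 incubator for 72 hr.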

[4] = Metabolic stability in rat liver microsomes assessed as compound remaining at 2 uM incubated for 30 mins; format: ADME, Microsome; conditions: read-out: Stabilty
Procedure, shortened: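 Compound at 2 μM was incubated with rat liver microsomes at 37 °C for 30 min. The read-out is % of compound remaining.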

[5] = Fraction unbound in rat serum; format: ADME, cell-free
Procedure, shortened: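 Free fraction was measured in the presence of rat serum. Values are the mean of duplicate experiments.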

Influenza A virus [6] = assay: Antiviral activity against Influenza A virus (A/WSN/1933(H1N1)) infected in mouse assessed as reduction in viral titer in lung by measuring reduction in virus infectivity in MDCK cells at 0.4 to 10 mg/kg, po administered after 5 days of infection and measured after 24 hrs; format: functional, organism-based; conditions: dose mg/kg 0.4-10, time […]
Procedure, shortened: (§1)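 Mice were inoculated with A/WSN/33 at 100 TCID50/mouse. Oral dosing was twice daily (BID), starting 5 days after infection. Lung virus titer (log TCID50/mL) was determined on MDCK cells 24 h after the first dose.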

Influenza A virus [7] = assay: Antiviral activity against Influenza A virus (A/WSN/1933(H1N1)) infected in mouse assessed as reduction in viral titer in lung by measuring reduction in virus infectivity in MDCK cells at 5 mg/kg, po administered after 5 days of infection and measured after 24 hrs; format: functional, organism-based; procedure, shortened: as §1

| SMILES | clearance [1] | IC50 [2] | EC50 (Influenza A virus [3]) | remaining at 0.5 h, 2 µM [4] | fraction unbound [5] | Activity (Influenza A virus [6]) | Activity (Influenza A virus [7]) |
| --- | --- | --- | --- | --- | --- | --- | --- |
| O=C1c2c(O)c(=O)ccn2N(C2c3ccccc3CSc3ccccc32)CN1C1CC1 (centres undefined) | 46 mL/min/kg | 35 nM | 13.7 nM | 73.7% | 0.0783 | – | – |
| CC(C)N1CN(C(c2ccccc2)c2ccccc2Cl)n2ccc(=O)c(O)c2C1=O (centres undefined) | – | 210 nM | 77.8 nM | – | – | – | – |
| C[C@@H](N1CN([C@H]2c3ccc(F)cc3CSc3ccccc32)n2ccc(=O)c(O)c2C1=O)C(F)(F)F | 11.6 mL/min/kg | 12.3 nM | 3.54 nM | 95.3% | 0.00383 | – | – |
| CC(C)N1CN(C(c2cccc(C(F)(F)F)c2)c2cccc(C(F)(F)F)c2)n2ccc(=O)c(O)c2C1=O | – | 456 nM | 386 nM | – | – | – | – |
| C[C@@H](N1CN([C@H]2c3ccccc3CSc3c(F)cccc32)n2ccc(=O)c(O)c2C1=O)C(F)(F)F | 10.3 mL/min/kg | – | 3.41 nM | 95.6% | 0.00574 | – | – |
| C[C@@H](N1CN([C@@H]2c3ccccc3SCc3c2ccc(F)c3F)n2ccc(=O)c(O)c2C1=O)C(F)(F)F | 11 mL/min/kg | 5.57 nM | 4.28 nM | 81.1% | 0.00411 | Active | – |
| C[C@H](N1CN([C@H]2c3ccccc3CSc3ccccc32)n2ccc(=O)c(O)c2C1=O)C(F)(F)F | – | – | 18.6 nM | 79.8% | – | – | – |
| C[C@@H](N1CN([C@@H]2c3ccccc3SCc3cccc(F)c32)n2ccc(=O)c(O)c2C1=O)C(F)(F)F | 18 mL/min/kg | 31.8 nM | 3.75 nM | 102% | 0.012 | – | – |
| Cc1cccc(C(c2ccccc2)N2CN(C(C)C)C(=O)c3c(O)c(=O)ccn32)c1 (centres undefined) | – | 276 nM | 219 nM | – | – | – | – |
| COc1cccc(C(c2cccc(OC)c2)N2CN(C(C)C)C(=O)c3c(O)c(=O)ccn32)c1 | – | 1310 nM | 589 nM | – | – | – | – |
| C[C@@H](N1CN([C@H]2c3ccccc3CSc3c(Cl)cccc32)n2ccc(=O)c(O)c2C1=O)C(F)(F)F | 6.78 mL/min/kg | 23.2 nM | 13.5 nM | 92.3% | 0.00329 | – | – |
| C[C@@H](N1CN([C@H]2c3ccccc3CSc3ccc(F)cc32)n2ccc(=O)c(O)c2C1=O)C(F)(F)F | 15.4 mL/min/kg | – | 8.16 nM | 103% | 0.00975 | – | – |
| C[C@@H](N1CN([C@H]2c3cc(F)ccc3CSc3ccccc32)n2ccc(=O)c(O)c2C1=O)C(F)(F)F | 21.3 mL/min/kg | 44.3 nM | 4.68 nM | 98.9% | 0.0129 | – | – |
| C[C@@H](N1CN([C@@H]2c3ccccc3SCc3c(Cl)cccc32)n2ccc(=O)c(O)c2C1=O)C(F)(F)F | 7.36 mL/min/kg | 30 nM | 3.04 nM | 102% | 0.00293 | – | – |
| CC(C)N1CN(C(c2cccc(Cl)c2)c2cccc(Cl)c2)n2ccc(=O)c(O)c2C1=O | – | 230 nM | 65.8 nM | – | – | – | – |
| C[C@@H](N1CN([C@@H]2c3ccccc3CSc3ccccc32)n2ccc(=O)c(O)c2C1=O)C(F)(F)F | – | – | 131 nM | – | – | – | – |
| Cc1ccccc1C(c1ccccc1)N1CN(C(C)C)C(=O)c2c(O)c(=O)ccn21 (centres undefined) | – | 142 nM | 73.4 nM | – | – | – | – |
| [2H]C([2H])([2H])C([2H])(N1CN(C2c3ccccc3CSc3ccccc32)n2ccc(=O)c(O)c2C1=O)C([2H])([2H])[2H] (centres undefined) | 39.1 mL/min/kg | 43.4 nM | 11.7 nM | 74.4% | 0.0601 | – | – |
| C[C@@H](N1CN([C@H]2c3ccccc3CSc3ccc(Cl)cc32)n2ccc(=O)c(O)c2C1=O)C(F)(F)F | – | 24.9 nM | 70.8 nM | – | – | – | – |
| Cc1ccc(C(c2ccc(C)cc2)N2CN(C(C)C)C(=O)c3c(O)c(=O)ccn32)cc1 | – | 394 nM | 440 nM | – | – | – | – |
| CC(C)N1CN(C2c3ccccc3CSc3ccccc32)n2ccc(=O)c(O)c2C1=O (racemic) | 32.7 mL/min/kg | – | 16.9 nM | 72.6% | 0.0768 | – | – |

| SMILES | clearance [1] | IC50 [2] | EC50 (Influenza A virus [3]) | remaining at 0.5 h, 2 µM [4] | fraction unbound [5] | Activity (Influenza A virus [6]) | Activity (Influenza A virus [7]) |
| --- | --- | --- | --- | --- | --- | --- | --- |
| CC(CN(C)C)N1CN(C2c3ccccc3CSc3ccccc32)n2ccc(=O)c(O)c2C1=O (centres undefined) | 98.7 mL/min/kg | – | 84.1 nM | 76.4% | – | – | – |
| C[C@@H](N1CN([C@H]2c3ccccc3CSc3cccc(F)c32)n2ccc(=O)c(O)c2C1=O)C(F)(F)F | 9.09 mL/min/kg | 37.1 nM | 15.1 nM | 97.4% | 0.0119 | – | – |
| C[C@@H](N1CN([C@H]2c3cc(Cl)ccc3CSc3ccccc32)n2ccc(=O)c(O)c2C1=O)C(F)(F)F | 12.4 mL/min/kg | – | 4.21 nM | 94.1% | 0.00514 | – | – |
| CC(C)N1CN(C(c2ccccc2)c2ccccc2)n2ccc(=O)c(O)c2C1=O | – | 286 nM | 81.6 nM | – | – | – | – |
| CC(C)N1CN(C(c2ccccc2)c2ccc(Cl)cc2)n2ccc(=O)c(O)c2C1=O (centres undefined) | – | 291 nM | 94 nM | – | – | – | – |
| CCOC(=O)C1=C[C@@H](OC(CC)CC)[C@H](NC(C)=O)[C@@H](N)C1 | – | – | – | – | – | – | Active |
| C[C@H](N1CN([C@@H]2c3ccccc3CSc3ccccc32)n2ccc(=O)c(O)c2C1=O)C(F)(F)F | – | – | 21.7 nM | – | – | – | – |
| CC(C)N1CN(C2c3ccccc3CCc3ccccc32)n2ccc(=O)c(O)c2C1=O | – | 60.1 nM | 20.1 nM | – | – | – | – |
| CC(C)N1CN(C(c2ccccc2)c2cccc(Cl)c2)n2ccc(=O)c(O)c2C1=O (centres undefined) | – | 101 nM | 75.9 nM | – | – | – | – |
| CC(C)N1CN(C2c3ccccc3COc3ccccc32)n2ccc(=O)c(O)c2C1=O (centres undefined) | – | – | 71 nM | – | – | – | – |
| O=C1c2c(O)c(=O)ccn2N(C2c3ccccc3CSc3ccccc32)CN1C(CF)CF (centres undefined) | 33.5 mL/min/kg | 113 nM | 27.5 nM | 84.9% | – | – | – |
| C[C@@H](N1CN([C@H]2c3ccc(Cl)cc3CSc3ccccc32)n2ccc(=O)c(O)c2C1=O)C(F)(F)F | 5.7 mL/min/kg | 6.99 nM | 10.5 nM | 96.1% | 0.00117 | – | – |
| CC(C)N1CN(C(c2ccccc2Cl)c2ccccc2Cl)n2ccc(=O)c(O)c2C1=O | – | 37 nM | 48.2 nM | – | – | – | – |
| C[C@@H](N1CN([C@@H]2c3ccccc3SCc3c(F)cccc32)n2ccc(=O)c(O)c2C1=O)C(F)(F)F | 8.37 mL/min/kg | 12.5 nM | 3.85 nM | 91.8% | 0.00978 | – | – |
| C[C@@H](N1CN([C@H]2c3ccccc3CSc3cccc(Cl)c32)n2ccc(=O)c(O)c2C1=O)C(F)(F)F | 10.2 mL/min/kg | 76.2 nM | 18.8 nM | 85.4% | 0.00589 | – | – |
| C[C@@H](N1CN([C@H]2c3ccccc3CSc3cc(F)ccc32)n2ccc(=O)c(O)c2C1=O)C(F)(F)F | 13.4 mL/min/kg | – | 14.3 nM | 93.9% | 0.00807 | – | – |
| C[C@@H](N1CN([C@H]2c3ccccc3SCc3cccc(Cl)c32)n2ccc(=O)c(O)c2C1=O)C(F)(F)F | 19.6 mL/min/kg | 9.95 nM | 3.52 nM | 93.3% | 0.0179 | – | – |
| COCC(C)N1CN(C2c3ccccc3CSc3ccccc32)n2ccc(=O)c(O)c2C1=O (centres undefined) | 49.1 mL/min/kg | 57.9 nM | 20.7 nM | 58.6% | 0.106 | – | – |
| C[C@@H](N1CN([C@H]2c3ccccc3CSc3cc(Cl)ccc32)n2ccc(=O)c(O)c2C1=O)C(F)(F)F | 12.2 mL/min/kg | 62.1 nM | 21.2 nM | 101% | 0.00303 | – | – |
| C[C@@H](N1CN([C@H]2c3ccccc3CSc3ccccc32)n2ccc(=O)c(O)c2C1=O)C(F)(F)F | 15.8 mL/min/kg | – | 4.69 nM | 98.1% | 0.0103 | – | – |
